From PubChem
This is a sample that favours compounds with a hit; in the whole collection about 2% have one here.
VLA-4 inh: inhibition in human VLA-4 binding assay, primary screen, VLA-4 allosteric modulator project, MLPCN library, flow cytometry, VLA-4 expressing cells | 330,000 compounds, 0.2% hits | ligand binding flow cytometry | Integrin alpha-4 (Homo sapiens), P13612 | inhibition, % (about 7 µM as worked out from the volumes in the protocol) | AID 2557, 2010; in the data active = inhibition above about 50%
MT1-MMP act inh: blockers of MT1-MMP proenzyme processing, primary screen, HT1080 RFP-PRO-GFP cells, GFP/RFP fluorescence | 360,000 compounds, 0.061% hits | Matrix metalloproteinase-14 (Homo sapiens), P50281 | GFP/RFP ratio fluorescence, overnight; percent of plate control window, DMSO zero | GFP/RFP ratio change, % at 20 µM;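 active = GFP/RFP ratio change of at least 30% with cell ATP level not reduced by more than half and red fluorescence within 50% of control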
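Material: RFP-PRO-GFP reporter HT1080 cells. Dosing: single-point 20 µM compound, 1% DMSO. Controls: DMSO and RFP-L50D-GFP cell wells. Timing: cells overnight before dosing, compound overnight, 37 °C, 5% CO2. Measure: GFP/RFP fluorescence ratio.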
DAGLB inh: DAGLB lipase inhibitors, primary screen, biochemical, fluorescence, HTS; Diacylglycerol lipase-beta (Homo sapiens), Q8NCG7; HEK293T DAGLB membrane lysate, EnzChek fluorogenic substrate; inhibition, % at 5.17 µM; 340,000 compounds, 0.059% hits; AID 504411, 2011; in the data active = inhibition above about 34%
Target sequence (Q8NCG7 whole entry, looked up): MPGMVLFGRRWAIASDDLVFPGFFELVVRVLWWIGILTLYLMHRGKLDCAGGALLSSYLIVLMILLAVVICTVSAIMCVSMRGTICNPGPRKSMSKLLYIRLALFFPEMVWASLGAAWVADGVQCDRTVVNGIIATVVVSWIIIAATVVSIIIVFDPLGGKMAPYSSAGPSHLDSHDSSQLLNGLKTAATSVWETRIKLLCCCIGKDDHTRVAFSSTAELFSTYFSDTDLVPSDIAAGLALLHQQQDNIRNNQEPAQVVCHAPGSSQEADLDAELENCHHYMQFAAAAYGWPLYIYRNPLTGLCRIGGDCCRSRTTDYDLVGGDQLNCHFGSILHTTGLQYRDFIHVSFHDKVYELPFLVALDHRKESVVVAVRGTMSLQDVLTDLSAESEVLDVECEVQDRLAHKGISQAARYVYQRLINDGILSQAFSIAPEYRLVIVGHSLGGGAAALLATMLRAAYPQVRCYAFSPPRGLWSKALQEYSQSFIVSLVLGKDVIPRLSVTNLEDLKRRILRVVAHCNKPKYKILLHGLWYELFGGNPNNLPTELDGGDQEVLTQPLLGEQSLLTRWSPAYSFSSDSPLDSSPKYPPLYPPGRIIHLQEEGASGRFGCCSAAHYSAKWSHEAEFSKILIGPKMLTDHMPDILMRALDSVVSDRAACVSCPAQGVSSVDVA
FGF22 binding: binders of human FGF22 protein, primary screen, FGF22 synaptogenesis inhibitor project, biophysical, thermal shift, single point; recombinant FGF22 thermal shift, SYPRO orange fluorescence; percent of sucrose octasulfate shift, DMSO zero; activity (Tm shift, normalised), % at 9.99 µM; 340,000 compounds, 1.5% hits;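 active = mean Tm shift, scaled 0 neutral to 100 positive control, at about 1.3% or above, every replicate too, limit read from the data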
ABCB6 inh MLPCN: ABCB6 transporter inhibitors, primary screen, K562-ABCB6 cells, flow cytometry, MLPCN library. ATP-binding cassette sub-family B member 6 (Homo sapiens), Q9NP58. fluorescence ratio to DMSO, % at 10 µM. K562-ABCB6 porphyrin accumulation, 1 h; stronger effect = lower value. 360,000 compounds, 0.19% hits;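 active = fluorescence ratio to DMSO below 75%, the collection mean minus 3 SD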;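 note: signal is porphyrin accumulated inside mitochondria; lower ratio means ABCB6 inhibition with less porphyrin fluorescence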
Granule exo inh: LAMP-1 surface exposure blockers, TALL-104 cells – cell-based, flow cytometry, MLPCN library, primary screen | TALL-104 LAMP-1 surface exposure; cells stimulated with thapsigargin and PMA | inhibition, % at 10 µM | 360,000 compounds, 0.66% hits;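 active = inhibition above about 55%, limit read from the data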
Exocytosis CP01: inhibitors of lytic granule exocytosis, confirmation, TALL-104 cells, flow cytometry, Cherry Pick01; shares compounds with Granule exo inh; LAMP-1 externalization; stimulated with PMA plus thapsigargin; inhibition, % at 10 µM; 1,500 compounds, 11% hits; AID 651954, 2012; in the data active = inhibition above about 60%
A number is an active result; i = inactive; nt = no result shown.

SMILES | VLA-4 inh | MT1-MMP act inh | DAGLB inh | FGF22 binding | ABCB6 inh MLPCN | Granule exo inh | Exocytosis CP01
CCOC(=O)c1c(CSCc2ccccc2)oc2ccc(O)c(CN(C)C)c12 | i | i | i | i | i | 85.0 | i
O=C(Nc1cccc(Cl)c1)OCCOCCOC(=O)Nc1cccc(Cl)c1 | nt | i | i | i | i | i | nt
OC(c1ccc(F)cc1)c1ncc(-c2cccc3ccccc23)[nH]1 (stereo not given) | nt | i | nt | i | i | i | nt
COc1ccccc1N(CC(=O)NCc1ccccc1C)S(=O)(=O)c1ccc(C)cc1 | i | i | i | i | i | 63 | i
CO[C@@H]1CN(C)C(=O)c2cc(NC(C)=O)ccc2OC[C@@H](C)N(C(=O)C2CCC2)C[C@H]1C | nt | nt | nt | i | nt | nt | nt
COc1cccc(-c2cnc3c(NC(C)=O)cc(-c4ccsc4)cn23)c1 | nt | i | nt | i | i | 77 | 91
Cc1noc(C)c1NC(=O)N(C)C[C@@H]1Oc2ccc(NC(=O)Nc3ccccc3)cc2CC(=O)N([C@H](C)CO)C[C@@H]1C | nt | nt | nt | i | nt | nt | nt
C[C@H]1CN([C@@H](C)CO)C(=O)c2cc(NC(=O)C3CCCCC3)ccc2O[C@H]1CN(C)C(=O)Nc1ccc(F)cc1 | nt | nt | nt | i | nt | nt | nt
Oc1cc(OCc2ccccc2)ccc1-c1[nH]ncc1-c1ccccc1 | i | i | i | i | i | 100 | i
COc1ccc(S(=O)(=O)N(C)C[C@H]2Oc3ccc(NS(=O)(=O)c4c(C)noc4C)cc3CC(=O)N([C@H](C)CO)C[C@@H]2C)cc1 | nt | nt | nt | i | nt | nt | nt
COc1ccc(-c2cc(NC=O)c3ncc(-c4cccc(OC)c4)n3c2)cc1 | nt | i | nt | i | i | 63 | 74
O=C(NCc1ccccc1F)[C@H]1N[C@H]2c3ccc(-c4ccccc4F)c(=O)n3C[C@H]2[C@@H]1CO | nt | nt | nt | i | nt | nt | nt
N#Cc1ccc(CSc2ccccn2)c(Cl)c1 | i | i | i | i | i | 81 | i
COc1ccc(Cl)cc1Nc1cc(C)nc2ccccc12 | i | i | nt | i | i | 76.1 | i
CCCN(S(=O)(=O)c1ccccc1F)S(=O)(=O)c1ccccc1Br | i | i | i | i | i | 57 | i
CN(C)CCNc1nc2sc3c(c2c(=O)n1Cc1ccccc1)CCCCC3 | nt | i | i | i | i | 57.4 | i
COc1ccc(Nc2nc(-c3sc(C)nc3C)cs2)cc1 | i | i | i | i | i | 82 | i
O=C(Nc1ccccc1)N[C@@H]1CC[C@H](CCNS(=O)(=O)c2ccccc2F)O[C@H]1CO | nt | nt | nt | i | nt | nt | nt
CCN(CC)CCCN(C(=O)c1ccc(Br)cc1)c1nc(-c2ccc(OC)cc2)cs1 | i | i | i | i | i | 62.7 | i
C[C@H](CO)N1C[C@H](C)[C@H](CN(C)CC2CC2)Oc2ccc(NC(=O)CCC(F)(F)F)cc2C1=O | nt | nt | nt | i | nt | nt | nt
CCOC(=O)C1(CCOc2ccccc2)CCN(Cc2ccc(OC)c(O)c2)CC1 | i | i | i | i | i | 71.0 | i
COc1ccc(OCC(=O)Nc2cc(OC)ccc2N2CCCCC2)cc1 | i | i | i | i | i | 66.7 | i
C[C@H](CO)N1C[C@H](C)[C@@H](CN(C)Cc2ccccn2)Oc2cc(C3=CCCCC3)ccc2S1(=O)=O | nt | nt | nt | i | nt | nt | nt
C=CCN1C=C(C(C)=O)C(=O)CC1 | nt | i | i | i | i | i | nt
O=C(C1CCCC1)N1CC2(C1)[C@H](c1ccccc1)[C@H](CO)N2C(=O)CC1CC1 | nt | nt | nt | i | nt | nt | nt
